Like-named read-outs stand apart in the source and are kept apart here.

One assay has as its system E. cloacae (IMP-1). As to the kind of experiment: Synergy assay: MIC of meropenem in combination with test compound. The format is cell-based.
The subject of another assay is E. coli (NDM-1). The description is as above. The class given is cell-based.
Another assay has as its system K. pneumoniae (IMP-28). The description is as above. The class given is cell-based.
In another assay the test system is E. coli (VIM-2). The description is as above. The format is cell-based.
For assay [1], the target named is T1, NDM-1 (Klebsiella pneumoniae, UniProt C7C422). Put plainly: Enzyme inhibition assay with nitrocefin as chromogenic substrate. The format is biochemical. A digest of the protocol: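 Recombinant NDM-1 (6 nM) in 50 mM HEPES pH 7.2 with 1 μM ZnSO₄ and 0.01% Triton X-100 was preincubated with a range of test compound concentrations for 15–60 min at 25 °C. Nitrocefin (10 μM, ∼2 × K_M) was then added and A492 was read at once over 30 cycles. For time 0, enzyme was added last. IC50 came from initial velocities, in three independent replicates.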

The next assay has as its target IMP-28 (Klebsiella oxytoca, UniProt G4WB26). Put plainly: Enzyme inhibition assay with nitrocefin as chromogenic substrate. The format is biochemical. The conditions noted are these: for decrease of activity against IMP-28 relative to 8: from IC50 data of Table 2.
Assay [2] addresses T2, IMP-1 (Serratia marcescens, UniProt P52699). The assay is described as above. The class given is biochemical. To be noted: for decrease of activity against IMP-1 relative to 8: from IC50 data of Table 2.
The next assay deals with VIM-2 (Escherichia coli, UniProt Q5U7L7). To be noted: cited from earlier work.
The subject of a further assay is IMP family. To be noted: cited from earlier work.
The target of assay [3] is T2, IMP-1. The conditions noted are these: cited from earlier work.
Another assay deals with VIM-1. To be noted: cited from earlier work.
The target of assay [4] is T1, NDM-1. The conditions noted are these: read-out: IC50 NDM-1; cited from earlier work.
Where [5] appears, read: test compound 0 μg/mL (meropenem alone, baseline).
Setting [6] is: mean ± SD, nitrocefin substrate.

T2 sequence (P52699 19-246, looked up, species assumed): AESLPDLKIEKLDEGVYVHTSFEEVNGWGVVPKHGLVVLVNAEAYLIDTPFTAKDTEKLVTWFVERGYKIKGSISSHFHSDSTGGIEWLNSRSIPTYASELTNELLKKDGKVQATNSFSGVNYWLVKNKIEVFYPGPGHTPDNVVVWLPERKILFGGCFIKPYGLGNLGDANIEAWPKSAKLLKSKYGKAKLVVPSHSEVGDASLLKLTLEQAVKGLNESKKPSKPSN
T1 sequence (C7C422 29-270, looked up, species assumed): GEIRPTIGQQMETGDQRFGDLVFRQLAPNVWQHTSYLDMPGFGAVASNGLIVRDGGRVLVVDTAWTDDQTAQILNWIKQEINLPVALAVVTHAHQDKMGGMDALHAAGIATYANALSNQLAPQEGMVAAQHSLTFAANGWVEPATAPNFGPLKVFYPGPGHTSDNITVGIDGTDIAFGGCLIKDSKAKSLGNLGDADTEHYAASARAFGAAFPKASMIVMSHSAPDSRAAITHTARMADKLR
Sequence of IMP-28 (G4WB26 20-246): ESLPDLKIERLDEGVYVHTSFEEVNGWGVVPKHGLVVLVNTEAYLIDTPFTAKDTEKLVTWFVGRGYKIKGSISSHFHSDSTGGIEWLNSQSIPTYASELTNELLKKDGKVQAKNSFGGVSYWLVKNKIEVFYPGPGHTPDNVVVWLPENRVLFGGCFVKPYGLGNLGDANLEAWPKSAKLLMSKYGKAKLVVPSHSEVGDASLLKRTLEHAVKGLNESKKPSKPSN

Consider `O=C(Cc1ccccc1)N[C@@H]1C(=O)N2C(C(=O)O)=C(CSCC(=O)c3ccccc3)CS[C@H]12` [Compound 6], for which, in the assay on E. cloacae (IMP-1) (test compound 128 μg/mL), the “Fold reduction of MIC (meropenem)” value is on record as 4 (4) fold and the “meropenem MIC” value is reported as 4 (4) μg/mL. Also, the “meropenem MIC” value with E. coli (NDM-1) (setting [5]) is 32 µg/mL.

In the case of `O=C(O)c1cccc(C(=O)O)n1` [DPA, Dipicolinic acid, reference compound], the “meropenem MIC” value is at most 0.031 µg/mL in the assay with K. pneumoniae (IMP-28) (test compound 64 μg/mL); at most 0.031 µg/mL in the assay with K. pneumoniae (IMP-28) (test compound 128 μg/mL); 4 µg/mL with E. coli (VIM-2) (setting [5]); at most 0.063 µg/mL in the assay with E. coli (VIM-2) (test compound 32 μg/mL); at most 0.063 µg/mL in the assay with E. coli (VIM-2) (test compound 64 μg/mL); at most 0.063 µg/mL with E. coli (VIM-2) (test compound 128 μg/mL). In addition, the “meropenem MIC” value in the assay on E. coli (NDM-1) (test compound 128 μg/mL) is at most 0.5 µg/mL.

For `O=C(Cc1ccccc1)N[C@@H]1C(=O)N2C(C(=O)O)=C(CSCc3ccccc3)CS[C@H]12` [Compound 11], the “meropenem MIC” value in the assay with E. cloacae (IMP-1) (setting [5]) is 32 µg/mL; in the assay on E. coli (VIM-2) (test compound 32 μg/mL), 2 (2) μg/mL; with E. coli (VIM-2) (test compound 64 μg/mL), 2 (2) μg/mL; in the assay with E. coli (NDM-1) (setting [5]) it was 32 µg/mL. On NDM-1 [1], the IC50 (in general, the midpoint of a concentration-inhibition curve) is over 100 µM. Also, the “Fold reduction of MIC (meropenem)” value in the assay with E. coli (VIM-2) (test compound 32 μg/mL) and in the assay on E. coli (VIM-2) (test compound 64 μg/mL) was 2 (2) fold in each case. Also, the “decrease of activity against IMP-28 relative to 8” value on IMP-28 is on record as “ca. 100 fold”. Besides, the “decrease of activity against IMP-1 relative to 8” value on IMP-1 [2] was “ca. 100 fold”.

As for `NCCN[C@H]1CC[C@H](CC(=O)N[C@H]2Cc3cccc(C(=O)O)c3OB2O)CC1` [taniborbactam], at VIM-2, the “IC50 VIM-2” value is on record as “sub-micromolar”. Besides, in the assay with IMP family, the “inhibition of the IMP family” value is given as “weak inhibition”.

As for `O=C(O)CSCC1=C(C(=O)O)N2C(=O)[C@@H](NC(=O)Cc3ccccc3)[C@H]2SC1` [Compound 13], the “Fold reduction of MIC (meropenem)” value was 4 (4) fold with E. cloacae (IMP-1) (test compound 128 μg/mL), 2 (2) fold in the assay on E. coli (VIM-2) (test compound 32 μg/mL) and 2 (2) fold in the assay on E. coli (VIM-2) (test compound 64 μg/mL). Besides, the “meropenem MIC” value in the assay with E. cloacae (IMP-1) (test compound 128 μg/mL) is 4 (4) μg/mL; in the assay with E. coli (VIM-2) (test compound 32 μg/mL), 2 (2) μg/mL; with E. coli (VIM-2) (test compound 64 μg/mL), 2 (2) μg/mL; with E. coli (NDM-1) (setting [5]) it was 32 µg/mL. Besides, the “decrease of activity against IMP-28 relative to 8” value at IMP-28 is “ca. 100 fold”. The compound also returned an IC50 on IMP-1 [2] of over 100 µM. Moreover, the “decrease of activity against IMP-1 relative to 8” value at IMP-1 [2] is given as “ca. 100 fold”.

With `O=C(Cc1ccccc1)N[C@@H]1C(=O)N2C(C(=O)O)=C(CS[C@@H](Cc3ccccc3)C(=O)O)CS[C@H]12` [Compound 10], in the assay with E. cloacae (IMP-1) (test compound 128 μg/mL), the “Fold reduction of MIC (meropenem)” value is recorded as 4 (4) fold and the “meropenem MIC” value is given as 4 (4) μg/mL.

Take `O=C(Cc1ccccc1)N[C@H](C(=O)O)[C@@H]1N=C(C(=O)O)C(CSC(C(=O)O)c2ccccc2)CS1` (stereo partly drawn) [Compound 8H]: the “IC50 IMP-28” value at IMP-28 (setting [6]) is recorded as “sub-micromolar”. Besides, the “IC50 IMP-1” value at IMP-1 [2] (setting [6]) was “sub-micromolar”.

As to `CC1=C(C(=O)O)N2C(=O)[C@@H](NC(=O)Cc3ccccc3)[C@H]2SC1` [Compound 15], the IC50 at NDM-1 [1] and against IMP-1 [2] was over 100 µM in each case. Besides, the “Fold reduction of MIC (meropenem)” value with E. coli (VIM-2) (test compound 32 μg/mL) and in the assay on E. coli (VIM-2) (test compound 64 μg/mL) was 2 (2) fold each time. The results for the “meropenem MIC” value in the assay on E. coli (VIM-2) (test compound 32 μg/mL), in the assay with E. coli (VIM-2) (test compound 64 μg/mL) and with E. coli (NDM-1) (setting [5]) were 2 (2) μg/mL, 2 (2) μg/mL and 32 µg/mL, respectively. Also, the “decrease of activity against IMP-28 relative to 8” value at IMP-28 is recorded as “ca. 100 fold”. Besides, the “decrease of activity against IMP-1 relative to 8” value on IMP-1 [2] is listed as “ca. 100 fold”.

With `O=C(O)c1ncsc1NS(=O)(=O)c1cccnc1` [ANT431], the “inhibitory activity against IMP-1” value on IMP-1 [3] is recorded as “remain resistant”. The “inhibitory activity against VIM-1” value in the assay with VIM-1 is listed as “remain resistant”. Further, the 50% inhibitory concentration (IC50) on NDM-1 [4] is 2.67 µM.

As for `O=C(Cc1ccccc1)N[C@@H]1C(=O)N2C(C(=O)O)=C(CSC(C(=O)O)c3ccccc3)CS[C@H]12` (stereo partly drawn) [Compound 8], the “Fold reduction of MIC (meropenem)” value with K. pneumoniae (IMP-28) (test compound 32 μg/mL), in the assay with K. pneumoniae (IMP-28) (test compound 64 μg/mL) and in the assay with K. pneumoniae (IMP-28) (test compound 128 μg/mL) was at least 64 fold in each case.

Compound `O=C(Cc1ccccc1)N[C@@H]1C(=O)N2C(C(=O)O)=C(CSCCc3ccccc3)CS[C@H]12` [Compound 12] showed an IC50 against NDM-1 [1] of over 100 µM. Also, the “meropenem MIC” value with E. coli (NDM-1) (setting [5]) stood at 64 µg/mL.

`O=C(Cc1ccccc1)N[C@@H]1C(=O)N2C(C(=O)O)=C(CS[C@H](Cc3ccccc3)C(=O)O)CS[C@H]12` [Compound 9]: the “Fold reduction of MIC (meropenem)” value in the assay on K. pneumoniae (IMP-28) (test compound 32 μg/mL), in the assay on K. pneumoniae (IMP-28) (test compound 64 μg/mL) and with K. pneumoniae (IMP-28) (test compound 128 μg/mL) was at least 64 fold in each case. Besides, on IMP-28 (more potent than 10), the “potency relative to diastereomer 10 against IMP-28” value is listed as about 30 fold. At IMP-1 [2] (more potent than 10), the “potency relative to diastereomer 10 against IMP-1” value is reported as “ca. 10 fold”.

The values are drawn from article PMC8273888 (Journal of Medicinal Chemistry, 2021).
